Reference: article PMC10245299 (Bioorganic & medicinal chemistry letters, 2022)
Read-outs that look alike come from different tables or passages of the source.

How the values were obtained:
K562 cells [1] = settings: read-out: Toxicity IC50, control compounds; cited from earlier work
K562 cells [2] = experiment: Direct toxicity against K562 cells; type: cell-based; settings: Homo sapiens, K562, 72 h, read-out: Toxicity IC50
Procedure, shortened: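 Test compounds were applied directly to K562 cells, without T cells, to measure direct toxicity. n=3.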

[3] = Stability in 50% plasma in phosphate buffered saline; type: in vitro ADME
[4] = by 24 hours in plasma; cited from earlier work
[5] = Stability in 5 mg/mL K562 extract in lysis buffer; type: in vitro ADME; settings: n=2

Row | SMILES | IC50 (K562 cells [1]) | IC50 (K562 cells [2]) | also measured
1 | C/C(=C\CCP(=O)(OCC(=O)OC(C)(C)C)Oc1ccccc1)CO (centres unmarked) [Compound 7] | > 100 µM | – | –
2 | CCOC(=O)CNP(=O)(CC/C=C(\C)CO)Oc1ccccc1 (centres unmarked) [Compound 6] | > 100 µM | – | –
3 | COC(=O)[C@@H](NP(=O)(CC/C=C(\C)CO)N[C@H](C(=O)OC)C(C)C)C(C)C [Compound 17] | – | 10 to 100 µM | –
4 | CCOC(=O)[C@H](C)NP(=O)(CCC=C(C)C)N[C@@H](C)C(=O)OCC [Compound 12] | – | – | remaining at 24 h [3]: ≥ 70%
5 | C/C(=C\CCP(=O)(OCOC(=O)C(C)(C)C)OCOC(=O)C(C)(C)C)CO [Compound 5] | > 100 µM | – | percent metabolized in plasma [4]: 95%; K562 extract (4 h, percent remaining) [5]: totally disappeared
6 | CCOC(=O)CNP(=O)(CC/C=C(\C)CO)NCC(=O)OCC [Compound 16] | – | 10 to 100 µM | –
